Calls of active or inactive are those of the source. No cut-off for these calls is given here.
Legend:
Format in all cases: functional, organism-based
Staphylococcus aureus = assay: Antibacterial activity against Staphylococcus aureus at 20 to 120 ug/disk
Summary of the method: (§1)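 Agar diffusion test with compound loaded at 20 to 120 µg/disk. Read-out is a zone of growth inhibition of the test organism on agar. The same format covers bacteria (S. aureus, B. subtilis, E. coli, P. aeruginosa), the fungus Mucor miehei and the yeast Candida albicans.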

Bacillus subtilis = assay: Antibacterial activity against Bacillus subtilis at 20 to 120 ug/disk; summary of the method: as §1
Escherichia coli = assay: Antibacterial activity against Escherichia coli at 20 to 120 ug/disk; summary of the method: as §1
Pseudomonas aeruginosa = assay: Antibacterial activity against Pseudomonas aeruginosa at 20 to 120 ug/disk; summary of the method: as §1
Rhizomucor miehei = assay: Antifungal activity against Mucor miehei at 20 to 120 ug/disk; summary of the method: as §1
Candida albicans = assay: Antifungal activity against Candida albicans at 20 to 120 ug/disk; summary of the method: as §1
Trichomonas vaginalis = assay: Antiprotozoal activity against Trichomonas vaginalis

C[C@@H]1CC(=O)C2=C(C3OC3[C@]3(O)[C@H]2C(=O)c2cccc(O)c2[C@@H]3O)[C@H]1O (stereo not given in full)
Activity (Staphylococcus aureus): inactive
Activity (Bacillus subtilis): inactive
Activity (Escherichia coli): inactive
Activity (Pseudomonas aeruginosa): inactive
Activity (Rhizomucor miehei): inactive
Activity (Candida albicans): inactive
Activity (Trichomonas vaginalis): inactive

C[C@@H]1CC(=O)c2c(ccc3c2C(=O)c2cccc(O)c2C3=O)C1
Activity (Bacillus subtilis): Active
Activity (Pseudomonas aeruginosa): Active

C[C@@H]1CC(=O)C2=C(CC[C@]3(O)[C@H]2C(=O)c2cccc(O)c2[C@@H]3O)C1
Activity (Staphylococcus aureus): inactive
Activity (Bacillus subtilis): inactive
Activity (Escherichia coli): inactive
Activity (Pseudomonas aeruginosa): inactive
Activity (Rhizomucor miehei): inactive
Activity (Candida albicans): inactive
Activity (Trichomonas vaginalis): inactive

C[C@@H]1CC(=O)C2=C(C1)C1OC1[C@]1(O)[C@H]2C(=O)c2cccc(O)c2[C@@H]1O (stereo not given in full)
Activity (Staphylococcus aureus): inactive
Activity (Bacillus subtilis): inactive
Activity (Escherichia coli): inactive
Activity (Pseudomonas aeruginosa): inactive
Activity (Rhizomucor miehei): inactive
Activity (Candida albicans): inactive
Activity (Trichomonas vaginalis): inactive

C[C@@H]1CC(=O)C2=C(C[C@@H](O)[C@]3(O)[C@H]2C(=O)c2cccc(O)c2[C@@H]3O)[C@H]1O
Activity (Staphylococcus aureus): inactive
Activity (Bacillus subtilis): inactive
Activity (Escherichia coli): inactive
Activity (Pseudomonas aeruginosa): inactive
Activity (Rhizomucor miehei): inactive
Activity (Candida albicans): inactive
Activity (Trichomonas vaginalis): inactive

C[C@H]1CC(=O)c2c(ccc3c2C(=O)c2cccc(O)c2C3=O)[C@@H]1O
Activity (Bacillus subtilis): Active
Activity (Pseudomonas aeruginosa): Active

CC1CC(=O)C2(O)C(O)(CCC34OC32C(=O)c2cccc(O)c2C4O)C1 (stereo not given)
Activity (Staphylococcus aureus): inactive
Activity (Bacillus subtilis): inactive
Activity (Escherichia coli): inactive
Activity (Pseudomonas aeruginosa): inactive
Activity (Rhizomucor miehei): inactive
Activity (Candida albicans): inactive

C[C@@H]1CC(=O)C2=C(C1)C[C@@H](O)[C@]1(O)[C@H]2C(=O)c2cccc(O)c2[C@@H]1O
Activity (Staphylococcus aureus): inactive
Activity (Bacillus subtilis): inactive
Activity (Escherichia coli): inactive
Activity (Pseudomonas aeruginosa): inactive
Activity (Rhizomucor miehei): inactive
Activity (Candida albicans): inactive
Activity (Trichomonas vaginalis): inactive

— ChEMBL document CHEMBL1142407, “Angucyclinones from an Indonesian Streptomyces sp” (J Nat Prod, 2008)
